Laboratory results: ChEMBL document CHEMBL1255409, “In vitro activity of ceftaroline against 623 diverse strains of anaerobic bacteria” (2010)
Converted amounts (≈) assume the structure as drawn.

Tests used:
Assay type in all cases: functional
Clostridium tertium = test: Antimicrobial activity against Clostridium tertium under anaerobic conditions after 44 hrs by CLSI-M11-47 protocol based agar dilution method
Method in brief: (§1)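 Reference agar dilution per CLSI M11-A7 with plates made on test day. Clinical isolates were stored at −70°C in 20% skim milk, subcultured twice, and 48-h cell paste was suspended in brucella broth to 0.5 McFarland. About 10^5 CFU/spot was applied with a Steers replicator. Plates were incubated 44 h at 37°C anaerobically. MIC was the lowest concentration giving complete inhibition or marked growth reduction versus the drug-free control.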

Prevotella tannerae = test: Antimicrobial activity against Prevotella tannerae under anaerobic conditions after 44 hrs by CLSI-M11-47 protocol based agar dilution method; details: Alloprevotella tannerae
Method in brief: (§2)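 Clinical isolates were stored at −70°C in 20% skim milk and identified phenotypically or by partial 16S rRNA sequencing. Each strain was subcultured twice from frozen stock. Cell paste from 48-h cultures was suspended in brucella broth to a 0.5 McFarland standard. About 10^5 CFU per spot were applied by Steers replicator to agar dilution plates prepared on the day of testing. Plates were incubated 44 h at 37°C in an anaerobic chamber. MIC was taken as the lowest concentration giving complete inhibition or marked reduction of growth versus the drug-free control.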

Clostridium butyricum = test: Antimicrobial activity against Clostridium butyricum under anaerobic conditions after 44 hrs by CLSI-M11-47 protocol based agar dilution method
Clostridium citroniae = test: Antimicrobial activity against Clostridium citroniae under anaerobic conditions after 44 hrs by CLSI-M11-47 protocol based agar dilution method; details: Enterocloster citroniae; method in brief: as §1
Bacteroides ovatus = test: Antimicrobial activity against Bacteroides ovatus under anaerobic conditions after 44 hrs by CLSI-M11-47 protocol based agar dilution method; method in brief: as §1
[1] = system: Paeniclostridium sordellii; test: Antimicrobial activity against Clostridium sordellii under anaerobic conditions after 44 hrs by CLSI-M11-47 protocol based agar dilution method; details: Paraclostridium sordellii; method in brief: as §1
Prevotella disiens = test: Antimicrobial activity against Prevotella disiens under anaerobic conditions after 44 hrs by CLSI-M11-47 protocol based agar dilution method; method in brief: as §2
Actinomyces turicensis = test: Antimicrobial activity against Actinomyces turicensis under anaerobic conditions after 44 hrs by CLSI-M11-47 protocol based agar dilution method; details: Schaalia turicensis; method in brief: as §1
Collinsella aerofaciens = test: Antimicrobial activity against Colinsella aerofaciens under anaerobic conditions after 44 hrs by CLSI-M11-47 protocol based agar dilution method; method in brief: as §1
Porphyromonas somerae = test: Antimicrobial activity against Porphyromonas somerae under anaerobic conditions after 44 hrs by CLSI-M11-47 protocol based agar dilution method; method in brief: as §2
[2] = system: Porphyromonas asaccharolytica; test: Antimicrobial activity against Porphyromonas asaccharolyticus under anaerobic conditions after 44 hrs by CLSI-M11-47 protocol based agar dilution method; method in brief: as §2
[3] = system: Fusobacterium necrophorum; test: Antimicrobial activity against Fusobacterium necrophorum under anaerobic conditions after 44 hrs by CLSI-M11-47 protocol based agar dilution method; method in brief: as §1
Solobacterium moorei = test: Antimicrobial activity against Solobacterium moorei under anaerobic conditions after 44 hrs by CLSI-M11-47 protocol based agar dilution method; method in brief: as §2
Prevotella corporis = test: Antimicrobial activity against Prevotella corporis under anaerobic conditions after 44 hrs by CLSI-M11-47 protocol based agar dilution method; method in brief: as §2
Gemella sanguinis = test: Antimicrobial activity against Gemella sanguinis under anaerobic conditions after 44 hrs by CLSI-M11-47 protocol based agar dilution method; method in brief: as §2
Peptoniphilus harei = test: Antimicrobial activity against Peptoniphilus harei under anaerobic conditions after 44 hrs by CLSI-M11-47 protocol based agar dilution method; method in brief: as §2
Fusobacterium mortiferum = test: Antimicrobial activity against Fusobacterium mortiferum under anaerobic conditions after 44 hrs by CLSI-M11-47 protocol based agar dilution method; method in brief: as §1
Clostridium subterminale = test: Antimicrobial activity against Clostridium subterminale under anaerobic conditions after 44 hrs by CLSI-M11-47 protocol based agar dilution method; method in brief: as §1
Hoylesella loescheii = test: Antimicrobial activity against Prevotella loescheii under anaerobic conditions after 44 hrs by CLSI-M11-47 protocol based agar dilution method; method in brief: as §2
Clostridium cadaveris = test: Antimicrobial activity against Clostridium cadaveris under anaerobic conditions after 44 hrs by CLSI-M11-47 protocol based agar dilution method; method in brief: as §1
Bacteroides uniformis = test: Antimicrobial activity against Bacteroides uniformis under anaerobic conditions after 44 hrs by CLSI-M11-47 protocol based agar dilution method; method in brief: as §1
[4] = system: Parabacteroides distasonis; test: Antimicrobial activity against Bacteroides distasonis under anaerobic conditions after 44 hrs by CLSI-M11-47 protocol based agar dilution method; method in brief: as §1
Lacticaseibacillus casei = test: Antimicrobial activity against Lactobacillus casei under anaerobic conditions after 44 hrs by CLSI-M11-47 protocol based agar dilution method; method in brief: as §2
Clostridium hylemonae = test: Antimicrobial activity against Clostridium hylemonae under anaerobic conditions after 44 hrs by CLSI-M11-47 protocol based agar dilution method; method in brief: as §1
[5] = system: Paraclostridium bifermentans; test: Antimicrobial activity against Clostridium bifermentans under anaerobic conditions after 44 hrs by CLSI-M11-47 protocol based agar dilution method; method in brief: as §1
Anaerococcus octavius = test: Antimicrobial activity against Anaerococcus octavius under anaerobic conditions after 44 hrs by CLSI-M11-47 protocol based agar dilution method; method in brief: as §1
Clostridium baratii = test: Antimicrobial activity against Clostridium baratii under anaerobic conditions after 44 hrs by CLSI-M11-47 protocol based agar dilution method
Prevotella bivia = test: Antimicrobial activity against Prevotella bivia under anaerobic conditions after 44 hrs by CLSI-M11-47 protocol based agar dilution method; method in brief: as §2
Prevotella denticola = test: Antimicrobial activity against Prevotella denticola under anaerobic conditions after 44 hrs by CLSI-M11-47 protocol based agar dilution method; method in brief: as §2
Anaerococcus tetradius = test: Antimicrobial activity against Anaerococcus tetradius under anaerobic conditions after 44 hrs by CLSI-M11-47 protocol based agar dilution method; method in brief: as §1
Parvimonas micra = test: Antimicrobial activity against Parvimonas micra under anaerobic conditions after 44 hrs by CLSI-M11-47 protocol based agar dilution method; method in brief: as §2
[6] = system: Lacticaseibacillus rhamnosus; test: Antimicrobial activity against Lactobacillus rhamnosus under anaerobic conditions after 44 hrs by CLSI-M11-47 protocol based agar dilution method; method in brief: as §2

Cc1ncc([N+](=O)[O-])n1CCO [METRONIDAZOLE]
MIC50 (Clostridium tertium): 0.5 µg/mL (≈ 2.92 µM)
MIC90 (Clostridium tertium): 4 µg/mL (≈ 23.4 µM)
MIC50 (Prevotella tannerae): 0.5 µg/mL (≈ 2.92 µM)
MIC90 (Prevotella tannerae): 2 µg/mL (≈ 11.7 µM)
MIC50 (Clostridium butyricum): 0.5 µg/mL (≈ 2.92 µM)
MIC90 (Clostridium butyricum): 4 µg/mL (≈ 23.4 µM)
MIC50 (Clostridium citroniae): 0.06 µg/mL (≈ 0.351 µM)
MIC90 (Clostridium citroniae): 0.25 µg/mL (≈ 1.46 µM)
MIC50 (Bacteroides ovatus): 1 µg/mL (≈ 5.84 µM)
MIC90 (Bacteroides ovatus): 2 µg/mL (≈ 11.7 µM)
MIC50 [1]: 0.5 µg/mL (≈ 2.92 µM)
MIC90 [1]: 4 µg/mL (≈ 23.4 µM)
MIC50 (Prevotella disiens): 0.5 µg/mL (≈ 2.92 µM)
MIC90 (Prevotella disiens): 2 µg/mL (≈ 11.7 µM)
MIC50 (Actinomyces turicensis): > 32 µg/mL
MIC90 (Actinomyces turicensis): > 32 µg/mL
MIC50 (Collinsella aerofaciens): 0.5 µg/mL (≈ 2.92 µM)
MIC90 (Collinsella aerofaciens): 1 µg/mL (≈ 5.84 µM)
MIC50 (Porphyromonas somerae): 0.5 µg/mL (≈ 2.92 µM)
MIC90 (Porphyromonas somerae): 0.5 µg/mL (≈ 2.92 µM)
MIC50 [2]: 0.06 µg/mL (≈ 0.351 µM)
MIC90 [2]: 0.125 µg/mL (≈ 0.73 µM)
MIC50 [3]: 0.125 µg/mL (≈ 0.73 µM)
MIC90 [3]: 0.25 µg/mL (≈ 1.46 µM)
MIC50 (Solobacterium moorei): 0.5 µg/mL (≈ 2.92 µM)
MIC90 (Solobacterium moorei): 1 µg/mL (≈ 5.84 µM)
MIC50 (Prevotella corporis): 0.5 µg/mL (≈ 2.92 µM)
MIC90 (Prevotella corporis): 2 µg/mL (≈ 11.7 µM)
MIC50 (Gemella sanguinis): 1 µg/mL (≈ 5.84 µM)
MIC90 (Gemella sanguinis): 4 µg/mL (≈ 23.4 µM)
MIC50 (Peptoniphilus harei): 1 µg/mL (≈ 5.84 µM)
MIC90 (Peptoniphilus harei): 4 µg/mL (≈ 23.4 µM)
MIC50 (Fusobacterium mortiferum): 0.5 µg/mL (≈ 2.92 µM)
MIC90 (Fusobacterium mortiferum): 1 µg/mL (≈ 5.84 µM)
MIC50 (Clostridium subterminale): 0.5 µg/mL (≈ 2.92 µM)
MIC90 (Clostridium subterminale): 4 µg/mL (≈ 23.4 µM)
MIC50 (Hoylesella loescheii): 0.5 µg/mL (≈ 2.92 µM)
MIC90 (Hoylesella loescheii): 2 µg/mL (≈ 11.7 µM)
MIC50 (Clostridium cadaveris): 0.5 µg/mL (≈ 2.92 µM)
MIC90 (Clostridium cadaveris): 4 µg/mL (≈ 23.4 µM)
MIC50 (Bacteroides uniformis): 1 µg/mL (≈ 5.84 µM)
MIC90 (Bacteroides uniformis): 2 µg/mL (≈ 11.7 µM)
MIC50 [4]: 1 µg/mL (≈ 5.84 µM)
MIC90 [4]: 2 µg/mL (≈ 11.7 µM)
MIC50 (Lacticaseibacillus casei): > 64 µg/mL
MIC90 (Lacticaseibacillus casei): > 64 µg/mL
MIC50 (Clostridium hylemonae): 0.5 µg/mL (≈ 2.92 µM)
MIC90 (Clostridium hylemonae): 4 µg/mL (≈ 23.4 µM)
MIC50 [5]: 0.5 µg/mL (≈ 2.92 µM)
MIC90 [5]: 4 µg/mL (≈ 23.4 µM)
MIC50 (Anaerococcus octavius): 1 µg/mL (≈ 5.84 µM)
MIC90 (Anaerococcus octavius): 4 µg/mL (≈ 23.4 µM)
MIC50 (Clostridium baratii): 0.5 µg/mL (≈ 2.92 µM)
MIC90 (Clostridium baratii): 4 µg/mL (≈ 23.4 µM)
MIC50 (Prevotella bivia): 1 µg/mL (≈ 5.84 µM)
MIC90 (Prevotella bivia): 2 µg/mL (≈ 11.7 µM)
MIC50 (Prevotella denticola): 0.5 µg/mL (≈ 2.92 µM)
MIC90 (Prevotella denticola): 2 µg/mL (≈ 11.7 µM)
MIC50 (Anaerococcus tetradius): 1 µg/mL (≈ 5.84 µM)
MIC90 (Anaerococcus tetradius): 2 µg/mL (≈ 11.7 µM)
MIC50 (Parvimonas micra): 0.25 µg/mL (≈ 1.46 µM)
MIC90 (Parvimonas micra): 0.25 µg/mL (≈ 1.46 µM)
MIC50 [6]: > 64 µg/mL
MIC90 [6]: > 64 µg/mL
